# Source: PubChem
# Sampled rows, rich in hits. Any-hit rate of the full collection: about 2.4%.
# Apaf-1 inh: inhibitors of human Apaf-1 apoptosome; reconstituted apoptosome caspase-3 activity, DEVD-Rh110 fluorescence; inhibition, % at 20 µM; 330,000 compounds, 0.71% hits; AID 489030; active means inhibition of at least 40% at 20 µM;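 further: plate controls were DMSO wells for no effect and DEVD-CHO caspase inhibitor wells for full effect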
#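 Material: cell-free apoptosome with Apaf-1, procaspase-3 and caspase-9; Buffer or medium: Hepes pH 7.5 with detergent and BSA; Reagent: cytochrome c trigger plus (Z-DEVD)2-Rh110 caspase-3 substrate; Times: compound with Apaf-1, dATP, procaspase-3 30 min, then 50 min reaction, room temperature; Technique: Rh110 fluorescence intensity.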
# ANO1 activ: activators or potentiators of mouse TMEM16A chloride channel | B-score at 10 µM | Q8BHY3 | 340,000 compounds, 0.3% hits | HEK293 TMEM16A/YFP-H148Q/I152L, iodide quench fluorescence; stronger effect = lower value;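 active means fluorescence-ratio B-score plate-corrected deviation score at least 3 library SD below zero, with starting fluorescence score within 5 deviations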;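 further: channel opened by trigger with iodide after compound preincubation; score built on the fluorescence ratio of max minus min over baseline; more negative score means more quench and so TMEM16A activation or potentiation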
# Target sequence (Q8BHY3 whole entry, looked up): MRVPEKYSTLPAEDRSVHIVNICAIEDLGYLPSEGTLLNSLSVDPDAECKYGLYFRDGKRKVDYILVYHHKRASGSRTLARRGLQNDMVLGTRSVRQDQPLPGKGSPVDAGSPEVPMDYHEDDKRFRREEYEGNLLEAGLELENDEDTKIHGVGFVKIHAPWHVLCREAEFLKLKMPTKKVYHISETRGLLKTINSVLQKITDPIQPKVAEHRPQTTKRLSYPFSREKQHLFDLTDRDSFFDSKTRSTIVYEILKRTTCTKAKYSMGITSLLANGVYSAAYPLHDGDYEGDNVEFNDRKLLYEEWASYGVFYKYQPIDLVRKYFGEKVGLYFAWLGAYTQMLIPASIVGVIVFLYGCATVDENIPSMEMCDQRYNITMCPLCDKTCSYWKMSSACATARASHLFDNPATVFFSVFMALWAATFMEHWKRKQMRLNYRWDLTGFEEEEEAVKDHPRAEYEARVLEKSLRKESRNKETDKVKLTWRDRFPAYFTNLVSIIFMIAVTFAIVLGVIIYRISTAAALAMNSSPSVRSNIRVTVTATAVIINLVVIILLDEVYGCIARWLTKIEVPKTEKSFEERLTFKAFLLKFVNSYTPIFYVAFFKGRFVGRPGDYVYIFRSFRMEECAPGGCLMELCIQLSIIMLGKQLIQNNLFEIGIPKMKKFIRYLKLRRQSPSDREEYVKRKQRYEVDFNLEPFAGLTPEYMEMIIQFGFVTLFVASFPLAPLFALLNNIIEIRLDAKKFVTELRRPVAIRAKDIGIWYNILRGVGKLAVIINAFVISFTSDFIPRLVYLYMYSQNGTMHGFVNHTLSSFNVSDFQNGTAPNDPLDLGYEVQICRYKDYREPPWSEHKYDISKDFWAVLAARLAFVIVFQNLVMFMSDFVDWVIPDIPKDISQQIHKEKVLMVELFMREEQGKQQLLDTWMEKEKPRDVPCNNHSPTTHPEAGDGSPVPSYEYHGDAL
# FID counter: counter-screen for HCV NS3 helicase inhibitors: DNA intercalator displacement | DNA fluorescent intercalator displacement, fluorescence | inhibition, % at 7.9 µM | 290,000 compounds, 0.17% hits; in the data active means inhibition above about 37%;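 further: 0% = vehicle and 100% = reference compound; higher means more ethidium bromide displaced from hairpin DNA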
# ANO1 block: mouse TMEM16A channel inhibition, primary screen | Q8BHY3 | HEK293 TMEM16A/YFP iodide influx fluorescence, ionomycin | normalized B-score (activity score, 25-100; higher = stronger inhibition) at 10 µM | 310,000 compounds, 1.2% hits;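 active means ratio plate-corrected score three or more library SD toward inhibition, starting fluorescence score within five deviations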;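 further: score derived from kinetic fluorescence span divided by baseline fluorescence per well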
# UBC13 polyUb: human UBC13 polyubiquitination inhibition. 330,000 compounds, 0.47% hits. P61088. UBC13 polyubiquitin chain formation, TR-FRET. AID 485273. inhibition, % at 20 µM; in the data active means inhibition above about 45%, passing the limit was not always enough
# Active calls of the source: *; i = inactive; . = not tested or not shown.
SMILES,Apaf-1 inh,ANO1 activ,FID counter,ANO1 block,UBC13 polyUb
COc1ccc(NC(=S)Nc2cccc3ccccc23)cc1OC,82.9*,i,-4.9,i,-42.3
Cc1cc(NC(=O)Cc2ccccc2[N+](=O)[O-])no1,-11.8,i,-0.5,i,-5.9
CCOC(=O)CC(NS(=O)(=O)c1ccc(NC(C)=O)cc1)c1ccc(OCC)cc1 (configuration not stated),-1.9,i,-23.4,25*,0.2
CC(=O)Nc1ccc(NS(=O)(=O)c2ccc(Cl)s2)cc1,2.1,i,-0.7,i,-3.9
COc1ccc(-c2n[nH]c(C(F)(F)F)c2-c2cc3ccccc3o2)c(O)c1,11.4,i,16.9,100*,18.4
CCC(C)NCCOCCOc1ccc(Cl)c(C)c1C (configuration not stated),-3.4,i,16.7,i,-3.8
O=CNC(n1cnc2c(N3CCOCC3)ncnc21)C(Cl)(Cl)Cl (configuration not stated),-6.8,-7.18*,-11.5,i,-1.2
O=c1cc(-c2ccccc2)[nH]n1-c1ccc([N+](=O)[O-])cc1,12.7,i,-2.0,100*,-29.2
O=c1c2sccc2nc(SCc2ccc([N+](=O)[O-])cc2)n1Cc1ccccn1,-6.4,i,-0.9,i,19.2
COC(=O)C1(c2ccccc2)NC(c2ccc(O)cc2)C2C(=O)N(c3ccc4c(c3)OCO4)C(=O)C21 (configuration not stated),-12.5,i,-23.9,i,-7.5
COc1ccc(-n2cc(CNC3CCN(C)CC3)c(-c3cccc(F)c3)n2)cc1,-2.1,i,42.5*,i,14.3
O=C(O)CC(C(=O)O)N1C(=O)/C(=C/c2ccc(-c3nc4ccccc4s3)o2)SC1=S (configuration not stated),37.9,-7.75*,1.9,i,-13.2
CCCCn1c(N)c(N(CCOC)C(=O)c2cc(C)oc2C)c(=O)[nH]c1=O,-5.3,i,.,i,-1.2
Cc1cc(Br)c2nc3c(c(C(=O)O)c2c1)CCCCC3,.,i,-0.6,i,.
N#C/C(=N\Nc1ccccc1)C(N)=S,-0.3,-15.9*,1.7,i,0.1
COc1cc(OC)c2c(-c3ccccc3)cc(=O)oc2c1C(CCN1CCCCC1)c1ccc2c(c1)OCO2 (configuration not stated),36.7,i,.,i,24.9
CC1=Nc2cccc3cccc(c23)N1,12.7,i,1.5,i,-36.7
Cc1nn(CCCC(=O)Nc2sc3c(c2C#N)CCC3)c(C)c1[N+](=O)[O-],-12.0,i,-7.2,i,12.3
CCN(C(=O)COC(=O)CNC(=O)c1ccc(C)cc1)c1c(N)n(Cc2ccccc2)c(=O)[nH]c1=O,-9.4,i,.,.,12.8
O=C(NCCOc1ccccc1F)c1ccc2c(=O)n3c(nc2c1)CCC3,31.0,i,.,.,6.5
Cc1cc(C)c2nc(Nc3nc(CSc4nc5ccccc5[nH]4)cc(=O)[nH]3)nc(C)c2c1,.,-6.42*,.,.,.
COc1ccc(CCNC(=O)c2cc3c(=O)n4ccccc4nc3n(CC3CCCO3)c2=N)cc1OC (configuration not stated),-6.5,i,10.5,i,-6.2
CC(C)Cc1ccc(C(C)C(=O)Nc2ncccn2)cc1 (configuration not stated),2.8,i,-11.2,i,-5.0
C#CCOCCOCCOCCNc1nc(N2CCOCC2)nc(N2CCN(C(=O)CCCCCCCCCCNC(=O)[C@@H]([C@H](C)O)n3cc(C)nn3)CC2)n1,-3.8,i,.,i,6.6
CC(C)(C)c1ccc(-c2nnc(SCC(=O)c3ccc4c(c3)OCCO4)o2)cc1,7.0,i,-14.0,100*,6.3
NS(=O)(=O)c1ccc(N2CCCC2=O)c([N+](=O)[O-])c1,0.8,-4.87*,8.4,i,-5.0
CCO/C=C1/C(=O)N(Cc2ccccc2)C(=O)c2ccccc21,61.7*,i,-1.4,i,-19.3
